Screens deposited in PubChem by The Scripps Research Institute Molecular Screening Center.
Only some compounds are listed: those with a hit (about 2.5% of all), similar ones and a draw of the others.
rCAG RNA binder – binds r(CAG) RNA repeats; r(CAG) RNA repeat, TO-PRO-1 dye displacement fluorescence; inhibition, % at 3 µM; 370,000 tested, 1.3% active;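 active = inhibition above the plate cutoff, the mean of all test compounds on that plate plus 3 SD, cut at about 35% in these data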;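 also: 0% = DMSO alone and 100% = 100 µM mitoxantrone as full dye displacement; higher means more dye released from RNA so lower well fluorescence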
TCR CD3 inh – blocks the human TCR-CD3 interaction; TAMRA-labeled TCR probe fluorescence, biochemical; inhibition, % at 9.4 µM; 360,000 tested, 0.37% active; AID 651800; in the data active = inhibition above about 19%;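 also: recombinant mutant TCR 2C K166C tagged with TAMRA read by polarization; 0% = receptor in buffer alone and 100% = receptor with positive control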
SIAE inh – human SIAE inhibition, primary screen. Q9HAT2. SIAE FP-Rh probe binding, fluorescence polarization. inhibition, % at 9.66 µM. 370,000 tested, 0.69% active;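 active = inhibition above a cutoff: mean of compounds within the control limits plus 3 SD of those, cut at about 17% in these data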;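 also: 0% = plate median of compound wells and 100% = probe without SIAE protein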
Target sequence (Q9HAT2 whole entry, looked up): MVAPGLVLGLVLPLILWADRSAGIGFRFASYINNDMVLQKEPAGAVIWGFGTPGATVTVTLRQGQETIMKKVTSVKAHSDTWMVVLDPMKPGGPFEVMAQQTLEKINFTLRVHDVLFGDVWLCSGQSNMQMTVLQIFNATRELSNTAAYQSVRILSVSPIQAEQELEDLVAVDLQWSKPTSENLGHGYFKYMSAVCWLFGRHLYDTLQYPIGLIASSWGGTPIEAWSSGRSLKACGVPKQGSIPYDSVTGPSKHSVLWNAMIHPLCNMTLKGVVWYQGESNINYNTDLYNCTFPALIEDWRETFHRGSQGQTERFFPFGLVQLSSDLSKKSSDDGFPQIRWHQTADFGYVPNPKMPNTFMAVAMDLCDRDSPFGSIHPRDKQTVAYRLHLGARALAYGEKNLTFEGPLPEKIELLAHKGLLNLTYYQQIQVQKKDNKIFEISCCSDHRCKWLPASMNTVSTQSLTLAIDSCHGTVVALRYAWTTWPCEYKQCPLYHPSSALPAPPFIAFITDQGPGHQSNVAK
HTRA1 inh – inhibitors of human serine peptidase HTRA1; recombinant HTRA1, FP-rhodamine activity-based probe, fluorescence polarization; inhibition, % at 5.96 µM; 340,000 tested, 0.5% active; in the data active = inhibition above about 36%;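 also: 0% = enzyme with DMSO and 100% = wells lacking enzyme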
mABHD4 FP – inhibitors of mouse ABHD4 | AID 720543 | purified mABHD4, FP-Rh probe fluorescence polarization | Q8VD66 | inhibition, % at 8.92 µM | 370,000 tested, 0.54% active;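 active = inhibition exceeding the mean over every tested compound plus 3 SD, cut at about 30% in these data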;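 also: 0% = plate median of compound wells and 100% = S159A mutant with DMSO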
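Assay system: Wild-type mouse ABHD4 protein | Medium: HEPES pH 7.0 buffer, 150 mM NaCl, 0.01% Pluronic F-127 | Incubation: Enzyme–compound pre-incubation 45 min, then probe 60 min, both 25 °C | Technique: Fluorescence polarization with parallel and perpendicular emission, 525/598 nm | Evaluation: % inhibition of FP-Rh probe binding versus controls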
HTRA1 inh conf – confirmation of human HTRA1 inhibitors; shares compounds with HTRA1 inh; recombinant HTRA1, FP-rhodamine activity-based probe, fluorescence polarization; inhibition, % at 5.96 µM; 1,600 tested, 66% active; AID 540248;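 active = mean inhibition over three repeats above a set limit taken from the earlier primary screen, cut at about 37% in these data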;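 also: 0% = HTRA1 with DMSO and 100% = wells lacking HTRA1; inhibitors block probe binding so polarization drops and inhibition rises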
Active calls of the source: *; . = not tested or not shown.

SMILES	rCAG RNA binder	TCR CD3 inh	SIAE inh	HTRA1 inh	mABHD4 FP	HTRA1 inh conf
CCCCN(Cc1nc2ccccc2c(=O)[nH]1)C(=O)c1nn(C)c(=O)c2ccccc12	2	0	-2	85*	0	0
COc1c(O)c(O)c2oc(-c3ccccc3)cc(=O)c2c1OC	9	-2	1	46*	8	60*
Oc1c(CN2CCOCC2)cc(CN2CCOCC2)c(O)c1O	11	13	9	17	14	.
Cc1cccc(S(=O)(=O)NC(=O)C2(C)CCN2C(=O)CCc2ccccc2)c1 (stereo unspecified)	5	-1	-4	.	7	.
Cc1ccccc1NC(=O)c1cc(C(=O)c2cc(Cl)ccc2O)cn(-c2ccccc2C)c1=O	29	5	-117	-86	-69	.
COc1ccc(Cl)cc1-c1nc(SCC(=O)NCCN2C(=O)CSC2=O)n[nH]1	6	9	1	-2	1	.
CCOC(=O)c1ccc(NC(=O)CC2OCCN(CC)C2=O)cc1 (stereo unspecified)	24	-6	-4	-14	-6	.
CCn1c(SCC(=O)c2ccc(O)c(O)c2)nnc1-c1ccc(C)cc1	21	2	11	49*	32*	77*
COc1cc(C2CC(=O)c3c(ccc4ccccc34)N2)ccc1O (stereo unspecified)	2	-4	-1	-5	-5	.
CCOc1c(OC(C)=O)ccc(/C=C/c2ccc3cccc(OC(C)=O)c3n2)c1[N+](=O)[O-]	.	.	.	37*	.	27
O=C(NCCc1c[nH]c2ccccc12)c1ccccc1	-2	-6	8	2	2	.
COCC(=O)Nc1ccc(Nc2ccccc2)cc1	-1	1	7	47*	0	40*
O=C1CSC(=S)N1N=Cc1c(O)ccc2ccccc12	23	17	7	37*	45*	41*
O=C(Oc1ccc(OC(=O)c2ccco2)c(S(=O)(=O)c2ccc(Br)cc2)c1)c1ccco1	.	.	.	42*	.	51*
O=[N+]([O-])c1ccc(NC(c2ccccc2)c2ccc3cccnc3c2O)cc1 (stereo unspecified)	5	-3	6	36*	7	40*
CCOC(=O)Oc1ccc2c(=O)c(Oc3cc(C)cc(C)c3)coc2c1	0	-3	3	49*	-1	.
COc1ccccc1N1CCN(Cc2ccc(O)c3ncccc23)CC1	-2	-1	5	45*	6	53*
N#CC1=C(N)Oc2cc(N)ccc2C1c1ccsc1 (stereo unspecified)	4	1	8	8	-5	.
O=C(N/N=C/c1ccc(Sc2ccccn2)o1)c1cc2ccccc2cc1O	.	.	.	60*	.	49*
CC1(C)CC(=O)C2=C(C1)N=C1c3ccccc3C(=O)C1C2c1ccc(Cl)cc1 (stereo unspecified)	2	-1	13	52*	6	51*
Cc1ccc(-c2csc(/C(C#N)=C(\O)CN3CCN(C(=O)c4ccco4)CC3)n2)cc1	62*	-2	1	0	15	.
Cc1ccc(-c2ccc(/C=N\NC(=O)c3cc4c(ccc5ccccc54)o3)o2)cc1[N+](=O)[O-]	3	3	2	-12	-4	.
COc1ccc2[nH]c(C(=O)N/N=C/c3ccc(O)cc3O)cc2c1	16	7	25*	26	18	.
CC[C@@]1(c2ccccc2OC)C(=O)N(C(=O)OC)N1C(=O)OC	.	.	.	5	.	.
COc1ccc2c(-c3ccc(SC)cc3)c(-c3ccc(S(C)(=O)=O)cc3)sc2c1	5	-3	2	1	0	.
SMILES	rCAG RNA binder	TCR CD3 inh	SIAE inh	HTRA1 inh	mABHD4 FP	HTRA1 inh conf
N#Cc1cccc(NC(=O)c2nc(-c3ccccc3)n(-c3ccccc3)n2)c1	0	4	5	-25	-6	.
CCOC(=O)c1c(NC(=O)/C=C/C(=O)O)sc(C)c1-c1ccc(F)cc1	32	-3	4	-7	8	.
COC(=O)c1ccc2nc(Nc3nc4ccc(F)cc4s3)sc2c1	19	-3	-25	-15	-4	.
COC(=O)CCC(=O)OC1(C)C(=O)C2=CN(CC3CC3)C(c3ccc(OC)cc3)=CC2=C(Br)C1=O (stereo unspecified)	.	.	.	50*	.	46*
O=S(=O)(NN1CCOCC1)c1ccc(Br)s1	-5	-1	1	2	13	.
COC(=O)c1ccc(CN2CCCC(C(=O)c3ccccc3OC)C2)cc1 (stereo unspecified)	-10	2	-2	2	1	.
